Experiments:
[1] = target: T1, Apoptosis regulator Bcl-2 (Homo sapiens, UniProt P10415); experiment: In vitro inhibition of Bak-Bh3 peptide binding to the Bcl-2 using human myeloid leukemia cell line HL-60; Inactive
[2] = target: T1, Apoptosis regulator Bcl-2; experiment: In vitro inhibitory activity against Bak-Bh3 peptide binding to the Bcl-2
In short: (§1)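 FP competition assay with recombinant GST-fused Bcl-2 (46 kDa), final 270 nM, and a fluorescein-labelled 16-mer Bak BH3 peptide tracer, final 290 nM, in 1X PBS. Compound added with final DMSO below 1%, incubated 10 min at room temperature, and polarization read at ex 485/em 535 nm. Screening was at 100 μM. IC50 came from 6–7-point serial dilutions from 100 μM, in triplicate.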

[3] = target: T1, Apoptosis regulator Bcl-2; experiment: Inhibitory activity against Bcl-2; in short: as §1
[4] = target: T1, Apoptosis regulator Bcl-2; experiment: In vitro inhibitory activity against Bak-Bh3 peptide binding to the Bcl-2 using human myeloid leukemia cell line HL-60
In short: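 Fluorescence polarization competition with 46 kDa recombinant GST-fused Bcl-2 (270 nM final) and 16-mer fluorescein-labelled Bak BH3 tracer (290 nM final) in PBS, preincubated 20 min at room temperature. Compound added (DMSO <1%), read after 10 min at room temperature, ex 485/em 535 nm. IC50 from 6–7 point serial dilutions in triplicate starting at 100 μM.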

[5] = target: T1, Apoptosis regulator Bcl-2; experiment: Inhibitory activity against Bcl-2 using bromide assay
In short: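 HL-60 cells in RPMI 1640 with 10% FBS at 37 °C and 5% CO2 were plated at 2000–4000 cells/well, with various compound concentrations added at the start. After 4 days, MTT was added for 4 h at 37 °C. Formazan was solubilized in 2-propanol and absorbance read. IC50 is for inhibition of cell growth.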

T1 sequence (P10415 whole entry): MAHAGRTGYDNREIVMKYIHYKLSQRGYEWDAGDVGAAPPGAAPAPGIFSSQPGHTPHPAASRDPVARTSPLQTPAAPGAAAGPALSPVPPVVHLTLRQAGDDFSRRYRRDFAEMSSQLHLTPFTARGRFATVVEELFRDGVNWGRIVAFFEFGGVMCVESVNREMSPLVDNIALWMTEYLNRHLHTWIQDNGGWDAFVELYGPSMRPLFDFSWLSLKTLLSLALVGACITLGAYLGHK

SMILES	IC50 [1]	also measured
C[n+]1cc2c3cc4c(cc3ccc2c2ccc3c(c21)OCO3)OCO4	Not Active	–
O=C1c2cc(Br)ccc2-c2ccc3c4ccc5c6c(ccc(c7ccc1c2c73)c64)C(=O)c1cc(Br)ccc1-5	–	IC50 [2]: 7.7 µM
CN1COc2ccc3ccc4c(c3c2C1)CN(C)CO4	Not Active	–
Cc1cc2c(cc1C)[n+]([O-])c(-c1nc3ccccc3s1)c(N)[n+]2[O-]	Not Active	–
CCOC(=O)C(C#N)C1c2cc(Br)ccc2OC(N)C1C(=O)OCC (stereo not drawn)	–	IC50 [3]: 9 µM
c1cc[n+]2c(c1)-c1cccc[n+]1CCC2	Not Active	–
CN(C)CCNCCCNc1c2ccccc2nc2cccc([N+](=O)[O-])c12	Not Active	–
O=C1c2cc([N+](=O)[O-])ccc2-c2ccc3c4ccc5c6c(ccc(c7ccc1c2c73)c64)C(=O)c1cc([N+](=O)[O-])ccc1-5	Not Active	–
COc1cc2ccc3c4cc5c(cc4c[n+](C)c3c2cc1OC)OCO5	Not Active	–
Cn1c(=O)c2nc(-[n+]3ccc(-c4ccccc4)cc3)[nH]c2n(C)c1=O	Not Active	–
COc1ccc2c(c1)C(=O)C1C=C([N+]#N)C=CC1N2 (stereo not drawn)	–	IC50 [4]: 10.4 µM
Cc1cc(Cl)cc(C(=O)Nc2cc(S(=O)(=O)c3ccc(Cl)cc3)ccc2Cl)c1O	–	IC50 [3]: 3.3 µM
Nc1nc(N)c2c(n1)[n+]([O-])c1ccccc1[n+]2[O-]	Not Active	–
CC(C)C(C(=O)O)N1C(=O)/C(=C/c2ccc(Br)cc2)SC1=S (stereo not drawn)	–	Ki [3]: 2.4 µM
COc1ccc2c(c1)c[n+](C)c1c3cc(OC)c(OC)cc3ccc21	Not Active	–
O=C1c2ccc[n+]3c2-c2c1ccc[n+]2CC3	Not Active	–
O=c1c2ccc(S(=O)(=O)c3ccc4c(=O)n5c6ccccc6nc5c5cccc3c45)c3cccc(c32)c2nc3ccccc3n12	–	IC50 [4]: 14 µM
Brc1cccc[n+]1-c1ccc2cc(-[n+]3ccccc3Br)ccc2c1	–	IC50 [4]: 11.7 µM
O=C(CSc1ccccn1)c1sc2cccc[n+]2c1O	Not Active	–
OC1C[n+]2cc3ccccn3c2-c2cccc[n+]21 (stereo not drawn)	Not Active	–
CS1(C)=NC(=O)C2=C(N=1)c1ccccc1S2(=O)=O	Not Active	–
COc1ccc2c(c1)CCc1cc(OC)ccc1/[N+]([O-])=[N+]\2[O-]	–	IC50 [4]: 10.4 µM; IC50 [5]: 4 µM
O=C1c2ccccc2-c2ccc3c4ccc5c6c(ccc(c7ccc1c2c73)c64)C(=O)c1ccccc1-5	Not Active	–
N=C(N)c1ccc(/N=N/c2c(O)ccc3c2[nH]c2ccccc23)cc1	–	IC50 [4]: 5.8 µM
COc1cc2cc[n+]3c4ccc([N+](=O)[O-])cc4ccc3c2cc1OC.[Cl-]	Not Active	–
CCCC[C@H]1C(=O)O[C@H](C)[C@H](NC(=O)c2cccc(NC=O)c2O)C(=O)O[C@@H](C)[C@@H]1OC(=O)CC(C)C [ANTIMYCIN A3]	–	IC50 [3]: 2 µM

Further lines, with some results ahead:

IC50 [1]	SMILES	also measured
Not Active	O=C1c2ccccc2-c2cc(O)c3c4c(O)cc5c6c(ccc(c7ccc1c2c73)c64)C(=O)c1ccccc1-5	–
Not Active	O=C(CSc1nc2ccccc2s1)c1sc2sc3ccccc3[n+]2c1O	–
Not Active	c1cc[n+]2cc3ccc4c[n+]5ccccc5cc4c3cc2c1	–
Not Active	O=c1c2ccccc2c2nc3ccc4c(=O)c5ccccc5c5nc6ccc1c2c6c3c45	–
Not Active	CN1C(=O)c2ccc3c4ccc5c(=O)n6c7ccccc7nc6c6ccc(c7ccc(c2c37)C1=O)c4c56	–
Not Active	Cc1cc(-c2ccccc2)[nH]c2nc3ccccc3[n+]1-2	–
Not Active	COc1cc2ccc3c[n+]4ccccc4cc3c2cc1OC	–
Not Active	[O-][n+]1c2c([n+]([O-])c3c4ccccc4ccc31)-c1cccc3cccc-2c13	–
Not Active	O=C1c2ccccc2C(=O)c2c1ccc1nc3c(ccc4c(O)c5ccccc5c(O)c43)nc21	–
Not Active	O=C1NC(=O)c2ccc3c4ccc5c6c(ccc(c7ccc1c2c73)c64)C(=O)N(c1ccccc1)C5=O	–
Not Active	NCC(=O)c1ccc2cc(Br)c3ccccc3c2c1	–
